Measurements from different studies.
Compare with care: the assays were run in different laboratories.
Organism: Aspergillus fumigatus
Read-out: microbial growth

CC1=NN(CNC(=O)c2ccccn2)C(=O)C1=NNn1c(-c2ccccc2)nc2ccccc2c1=O — MIC (broth dilution): 104 µM
C#CCCCCCCCCCCCC(O)CC(O)CO (stereo not shown) — IC50 (resazurin; ATCC204305): > 200 µg/mL
Clc1ccccc1C(c1ccccc1)(c1ccccc1)n1ccnc1 — inhibition zone (disc diffusion; 20000 µg/mL): 22 mm
O=C1NN=C(N=Cc2ccc(O)c(O)c2)C1=NNn1c(-c2ccccc2)nc2ccccc2c1=O — MIC (broth dilution): 53.5 µM
CCCCCCCCCCCCCC(O)CC(O)CO (stereo not shown) — IC50 (resazurin; ATCC204305): > 200 µg/mL
OC(Cn1cncn1)(Cn1cncn1)c1ccc(F)cc1F — MIC (broth dilution; MF5668): > 128 µg/mL
C=CCCCCCCCCCCCC(O)CC(O)CO (stereo not shown) — IC50 (resazurin; ATCC204305): > 200 µg/mL
C[C@@H]1[C@H](O)[C@@H](C)/C=C/C=C/C=C/C=C/C=C/C=C/C=C/[C@H](O[C@@H]2O[C@H](C)[C@@H](O)[C@H](N)[C@@H]2O)C[C@@H]2O[C@](O)(C[C@@H](O)C[C@@H](O)[C@H](O)CC[C@@H](O)C[C@@H](O)CC(=O)O[C@H]1C)C[C@H](O)[C@H]2C(=O)O — MIC (broth dilution; MF5668): 0.5 µg/mL
CC1=NN(CNC(=O)c2ccccc2)C(=O)C1=NNn1c(-c2ccccc2)nc2ccccc2c1=O — MIC (broth dilution): 104 µM
C[C@@H]1[C@H](O)[C@@H](C)/C=C/C=C/C=C/C=C/C=C/C=C/C=C/[C@H](O[C@@H]2O[C@H](C)[C@@H](O)[C@H](N)[C@@H]2O)C[C@@H]2O[C@](O)(C[C@@H](O)C[C@@H](O)[C@H](O)CC[C@@H](O)C[C@@H](O)CC(=O)O[C@H]1C)C[C@H](O)[C@H]2C(=O)O — IC50 (ATCC204305): 860 nM
